ChEMBL document CHEMBL3865803, “Bicyclic octahydrocyclohepta[b]pyrrol-4(1H)one derivatives as novel selective anti-hepatitis C virus agents” (Eur J Med Chem, 2016)

Assays:
Hepatitis C virus [1] = experiment: Antiviral activity against HCV genotype 2a infected in human Huh7.5-FGR-JC1-Rluc2A replicon cells assessed as inhibition of viral RNA replication at 50 uM measured after 48 hrs by luciferase reporter gene assay relative to control; format: functional, Hepacivirus hominis; details: Huh-7, 48 h
How it was run: (§1)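 Replicon cells (gt1b firefly luciferase; gt2a Renilla luciferase) in DMEM/10% FBS with G418, ~1 × 10^4 cells/well, dosed 12 h after seeding with 50 µM compound or DMSO (1% final) for 48 h at 37 °C. Cells were PBS-washed and luciferase read; % inhibition was taken versus DMSO-treated cells, mean±SD, n=3.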

[2] = Cytotoxicity against human Huh7.5 cells measured after 48 hrs by MTS assay; format: toxicity, cell-based, Huh-7; details: for CC50 at 48 h: Huh7.5 cells; for Activity: huh-7, 48 h
How it was run: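 Parental Huh7.5 cells were treated 12 h after seeding with 8-10 dilutions of compound or DMSO (1% final) for 48 h at 37 °C. Viability was read by MTS bioreduction to formazan. CC50 is the concentration halving the MTS signal, mean ± SD of three independent experiments.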

Hepatitis C virus [3] = experiment: Antiviral activity against HCV genotype 1b infected in human Huh7/Rep-Feo1b replicon cells assessed as inhibition of viral RNA replication at 50 uM measured after 48 hrs by luciferase reporter gene assay relative to control; format: functional, Hepacivirus hominis; details: Huh-7, 48 h; how it was run: as §1
Hepatitis C virus [4] = experiment: Antiviral activity against HCV genotype 1b infected in human Huh7/Rep-Feo1b replicon cells assessed as inhibition of viral RNA replication measured after 48 hrs by luciferase reporter gene assay; format: functional, cell-based, Hepacivirus hominis; details: Huh-7, 48 h
How it was run: (§2)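 EC50 from concentration-response in replicon cells (gt1b firefly, gt2a Renilla luciferase reporter) maintained with G418. Compound added 12 h post-seeding (~1 × 10^4 cells/well), 48 h exposure, DMSO 1% final. Luciferase was compared with DMSO controls; the value is the mean ± SD of three independent 8-12 point quarter-log dilution series, calculated with CalcuSyn.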

Hepatitis C virus [5] = experiment: Antiviral activity against HCV genotype 2a infected in human Huh7.5-FGR-JC1-Rluc2A replicon cells assessed as inhibition of viral RNA replication incubated for 48 hrs by luciferase reporter gene assay; format: functional, cell-based, Hepacivirus hominis; details: Huh-7, 48 h; how it was run: as §2
[6] = Selectivity index, ratio of CC50 for human Huh7.5 cells to EC50 for HCV genotype 2a infected in human Huh7.5-FGR-JC1-Rluc2A replicon cells; parameters: species or system Huh-7
[7] = Selectivity index, ratio of CC50 for human Huh7.5 cells to EC50 for HCV genotype 1b infected in human Huh7/Rep-Feo1b replicon cells; parameters: species or system Huh-7

SMILES	inhibition at 50 µM (Hepatitis C virus [1]) [%]	CC50 at 48 h [2] [µM]	Activity [2] [%]	inhibition at 50 µM (Hepatitis C virus [3]) [%]	EC50 (Hepatitis C virus [4]) [µM]	EC50 (Hepatitis C virus [5]) [µM]	Ratio CC50/EC50 [6]	Ratio CC50/EC50 [7]
CCOC(=O)[C@H](C)N1CC[C@H]2C(=O)CCCC[C@@H]21	83	–	–	–	–	–	–	–
CCOC(=O)[C@@H](C)N1CC[C@H]2C(=O)CCCC[C@@H]21	38	> 100	88	24	–	–	–	–
OC1CCCC[C@H]2[C@H]1[C@@H](c1cccc(F)c1)CN2Cc1ccccc1 (mixture of isomers)	99	36.9	28	99	2	1.2	30.8	18.4
CCOC(=O)[C@@H]1C[C@@H]2C(=O)CCCC[C@@H]2N1C(=O)c1ccccc1 (racemic)	95	> 200	–	59	14.9	14.3	>13.9	>13.4
Cc1ccc(S(=O)(=O)N2[C@H](C(=O)O)C[C@@H]3/C(=N/Nc4ccccc4)CCCC[C@@H]32)cc1 (racemic)	81	> 200	–	25	–	26.3	>7.6	–
CCOC(=O)[C@@H]1C[C@@H]2C(=O)CCCC[C@@H]2N1S(=O)(=O)c1ccc(C(C)(C)C)cc1 (racemic)	94	> 200	–	49	34.4	13	>15.4	>5.8
O=C1CCCC[C@@H]2[C@@H]1[C@H](c1cccc(F)c1)CN2Cc1ccccc1 (racemic)	97	> 50	63	83	11.7	1.6	>31.8	>4.2
O=C1CCCC[C@H]2[C@H]1[C@@H](c1ccccc1)CN2Cc1ccccc1 (racemic)	96	134	85	71	7.7	4.6	29.2	17.3
Cc1ccc(S(=O)(=O)N2[C@H](C(=O)N3CCOCC3)C[C@@H]3C(=O)CCCC[C@@H]32)cc1 (racemic)	12	> 200	–	19	–	–	–	–
CCOC(=O)[C@@H]1C[C@@H]2C(=O)CCCC[C@H]2N1S(=O)(=O)c1ccc(C)cc1 (racemic)	91	> 200	–	51	59.4	8.7	22.9	3.4
Cc1ccc(S(=O)(=O)N2[C@H](C(=O)NCCc3ccccc3)C[C@@H]3C(=O)CCCC[C@@H]32)cc1 (racemic)	48	153	–	66	28.1	–	–	5.4
Cc1ccc(S(=O)(=O)N2[C@H]3CCCCC(=O)[C@@]3(C)C[C@H]2C(=O)O)cc1 (racemic)	33	> 200	–	41	–	–	–	–
O=C1CCCC[C@@H]2[C@@H](N1)[C@H](c1cccc(F)c1)CN2Cc1ccccc1 (racemic)	80	–	–	49	–	–	–	–
C[C@]12C[C@@H](Cc3ccccc3)N(Cc3ccccc3)[C@H]1CCCC(=O)N2 (racemic)	95	> 50	60	87	18.2	11.5	>4.3	>2.7
CCOC(=O)[C@@H]1C[C@@H]2[C@@H](CCC[C@@H]2O)N1S(=O)(=O)c1ccc(C)cc1 (racemic)	45	> 150	93	38	–	–	–	–
CCOC(=O)[C@H]1C[C@H]2C(=O)CCCC[C@H]2N1S(=O)(=O)c1ccc(C)cc1 (racemic)	84	> 200	77	89	7.1	6.1	>32.8	>28.2
CCOC(=O)[C@@H]1C[C@@H]2NC(=O)CCCC[C@@H]2N1S(=O)(=O)c1ccc(C)cc1 (racemic)	71	143	92	66	11.6	8.2	17.4	12.4

SMILES	inhibition at 50 µM (Hepatitis C virus [1]) [%]	CC50 at 48 h [2] [µM]	Activity [2] [%]	inhibition at 50 µM (Hepatitis C virus [3]) [%]	EC50 (Hepatitis C virus [4]) [µM]	EC50 (Hepatitis C virus [5]) [µM]	Ratio CC50/EC50 [6]	Ratio CC50/EC50 [7]
Cc1ccc(S(=O)(=O)N2[C@H](C(N)=O)C[C@@H]3C(=O)CCCC[C@@H]32)cc1 (racemic)	38	> 200	–	–	–	–	–	–
CCOC(=O)[C@@H]1C[C@@H]2[C@@H](O)CCCC[C@@H]2N1S(=O)(=O)c1ccc(C)cc1 (racemic)	77	> 200	–	22	–	27.6	7.3	–
O=C(O)[C@@H]1C[C@H]2[C@@H](O)CCC[C@H]2N1 (racemic)	12	–	–	–	–	–	–	–
O=C1CCCC[C@H]2[C@H](N1)[C@@H](c1ccccc1)CN2Cc1ccccc1 (racemic)	59	> 200	98	80	24.1	12.4	>16.1	>8.3
CCOC(=O)[C@@H]1C[C@]2(C)C(=O)CCCC[C@@H]2N1S(=O)(=O)c1ccc(C)cc1 (racemic)	76	> 200	–	50	49.1	14.2	14.1	4.1
COc1cccc([C@@H]2CN(Cc3ccccc3)[C@@H]3CCCCC(=O)N[C@H]32)c1 (racemic)	54	–	–	59	–	–	–	–
Cc1ccc(S(=O)(=O)N2[C@H](C(=O)O)C[C@@H]3C(=O)CCCC[C@@H]32)cc1 (racemic)	42	> 200	–	14	–	–	–	–
Cl.Cl.Fc1cccc([C@@H]2CN(Cc3ccccc3)[C@@H]3CCCCCN[C@H]32)c1 (racemic)	61	< 50	11	98	–	–	–	–
O=C1CCCC[C@@H]2[C@H]1[C@@H](c1ccccc1)CN2Cc1ccccc1 (racemic)	4	–	–	38	–	–	–	–
O=C1CCCC[C@@H]2[C@H](C[C@H](Cc3ccccc3)N2Cc2ccccc2)N1 (racemic)	99	> 50	61	82	7.5	5.6	>8.8	>6.6
CC(C)(C)OC(=O)N1CC[C@H]2[C@H](C(=O)C1)[C@@H](c1ccccc1)CN2Cc1ccccc1 (racemic)	99	> 50	61	94	9	4.47	>11.2	>5.5
O=C1CCCC[C@@H]2[C@H]1[C@@H](c1ccccc1)CN2S(=O)(=O)c1ccccc1 (racemic)	88	> 200	84	78	16.5	11.4	17.6	12.1
CCOC(=O)[C@@H]1C[C@@H]2C(=O)CCCC[C@@H]2N1S(=O)(=O)c1ccnn1C (racemic)	17	> 200	–	–	–	–	–	–
CCOC(=O)[C@@H]1C[C@@H]2/C(=N/OCc3ccccc3)CCCC[C@@H]2N1S(=O)(=O)c1ccc(C)cc1 (racemic)	30	> 200	–	–	–	–	–	–
CC(C)(C)OC(=O)N1CC[C@@H]2NC[C@H](c3ccccc3)[C@H]2C(=O)C1.Cl (racemic)	47	> 150	97	48	–	–	–	–
CCNC(=O)[C@@H]1C[C@@H]2C(=O)CCCC[C@@H]2N1S(=O)(=O)c1ccc(C)cc1 (racemic)	39	> 200	–	15	–	–	–	–
CCOC(=O)[C@@H]1C[C@@H]2C(=O)CCCC[C@@H]2N1S(=O)(=O)c1ccc(Cl)cc1 (racemic)	60	> 200	–	32	–	23.8	8.4	–
